Assay results: ChEMBL document CHEMBL3124885, “Discovery of 7-tetrahydropyran-2-yl chromans: β-site amyloid precursor protein cleaving enzyme 1 (BACE1) inhibitors that reduce amyloid β-protein (Aβ) in the central nervous system” (J Med Chem, 2014)

Legend:
[1] = Clearance in CD-1 mouse liver microsomes at 1 uM after 20 mins by LC-MS/MS analysis in presence of NADPH; format: ADME, Microsome
Procedure, shortened: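 Compound at 1 μM incubated with mouse liver microsomes for 20 min at 37 °C with NADPH.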

[2] = Ratio of unbound drug level in brain to plasma in CD-1 mouse measured at 4 hrs; format: ADME; conditions: for Kp uu at 4 h: CD-1, mouse, read-out: K(p,uu,brain)
Procedure, shortened: (§1)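 Male CD-1 mice given 10 mg/kg po, 3 per cohort; plasma and brain collected at 1 and 4 h. Free brain/plasma ratio from unbound concentrations; coverage ratio = free brain concentration divided by HEK293 Aβ₁₋₄₀ cell IC50.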

[3] = system: Brain; test: Fraction unbound in CD-1 mouse brain at 10 mg/kg, po measured at 4 hrs; format: ADME, organism-based; design: dose 10 mg/kg, route oral; conditions: in vivo
Procedure, shortened: (§2)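 Male CD-1 mice, 3 per cohort, dosed 10 mg/kg orally; brains harvested at 1 and 4 h.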

[4] = Ratio of unbound drug level in brain to plasma in CD-1 mouse measured at 1 hr; format: ADME; conditions: for Kp uu at 1 h: CD-1, mouse, read-out: K(p,uu,brain); procedure, shortened: as §1
[5] = system: Brain; test: Fraction unbound in CD-1 mouse brain at 10 mg/kg, po measured at 1 hr; format: ADME, organism-based; design: dose 10 mg/kg, route oral; conditions: in vivo; procedure, shortened: as §2
[6] = system: Plasma; test: Unbound plasma concentration in CD-1 mouse at 3 mg/kg, iv and 10 mg/kg, po measured at 4 hrs; format: ADME, organism-based; conditions: in vivo
Procedure, shortened: (§3)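 Male CD-1 mice, 3 per cohort, dosed 3 mg/kg iv and 10 mg/kg po; plasma drawn at 1 and 4 h, brains harvested from oral groups only. Formulations varied by compound: 40% PEG 400/10% EtOH/50% H₂O; 30% captisol in H₂O; iv 50 mM citrate in saline (pH 4); po 1% CMC/0.5% Tween/5 mM citrate in H₂O.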

[7] = system: Plasma; test: Unbound plasma concentration in CD-1 mouse at 3 mg/kg, iv and 10 mg/kg, po measured at 1 hr; format: ADME, organism-based; conditions: in vivo; procedure, shortened: as §3
[8] = Oral bioavailability in CD-1 mouse at 10 mg/kg; format: ADME, organism-based; conditions: in vivo
[9] = system: Mus musculus; test: Hepatic clearance in CD-1 mouse at 3 mg/kg, iv; format: ADME, organism-based, Liver; design: dose 3 mg/kg, route intravenous; conditions: in vivo; procedure, shortened: as §3
[10] = Dissociation constant, pKa of the compound by parallel capillary electrophoresis method; format: physicochemical
Procedure, shortened: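 pKa determined by a 24-point parallel capillary electrophoresis method, quantitation by UV absorbance at 229 nm.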

[11] = Drug uptake in Hartley guinea pig CSF at 60 mg/kg, po measured at 5 hrs; format: ADME, organism-based, Cavia porcellus, Cerebrospinal fluid; design: dose 60 mg/kg, route oral; conditions: read-out: Drug uptake
Procedure, shortened: (§4)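 Male Hartley guinea pigs, oral dosing (CMC/Tween/citrate suspension or PEG/EtOH/H₂O solution), six or eight animals per cohort; CSF drug concentration (nM) measured at each time point.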

[12] = Ratio of unbound drug level in brain to plasma in Hartley guinea pig at 60 mg/kg, po measured at 5 hrs; format: ADME, organism-based, Cavia porcellus; design: dose 60 mg/kg, route oral; conditions: brain and plasma (unbound), read-out: K(p,uu,brain)
Procedure, shortened: (§5)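 Male Hartley guinea pigs given single oral doses of 30, 60 or 100 mg/kg in 1% CMC/0.5% Tween/5 mM citrate in H₂O, 6–8 animals per cohort. Plasma, brain and CSF sampled at 1–12 h; free brain to free plasma ratio computed.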

[13] = Fraction unbound in Hartley guinea pig brain at 60 mg/kg, po measured at 5 hrs; format: ADME, organism-based, Cavia porcellus; design: dose 60 mg/kg, route oral; conditions: in vivo
[14] = Unbound plasma concentration in Hartley guinea pig at 60 mg/kg, po measured at 5 hrs; format: ADME, organism-based, Cavia porcellus; design: dose 60 mg/kg, route oral; conditions: in vivo
Procedure, shortened: (§6)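 Male Hartley guinea pigs were dosed orally at 30, 60 or 100 mg/kg, with six or eight animals per cohort. The vehicle was either a suspension in 1% CMC/0.5% Tween/5 mM citrate in H₂O or a 40/10/50 PEG/EtOH/H₂O solution, depending on compound. Unbound plasma concentration was sampled at 1–12 h post-dose alongside brain, CSF and CSF Aβ₁₋₄₀.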

[15] = Drug uptake in Hartley guinea pig CSF at 60 mg/kg, po measured at 3 hrs; format: ADME, organism-based, Cavia porcellus, Cerebrospinal fluid; design: dose 60 mg/kg, route oral; conditions: read-out: Drug uptake; procedure, shortened: as §4
[16] = Fraction unbound in Hartley guinea pig brain at 60 mg/kg, po measured at 3 hrs; format: ADME, organism-based, Cavia porcellus; design: dose 60 mg/kg, route oral; conditions: in vivo
[17] = Ratio of unbound drug level in brain to plasma in Hartley guinea pig at 60 mg/kg, po measured at 3 hrs; format: ADME, organism-based, Cavia porcellus; design: dose 60 mg/kg, route oral; conditions: brain and plasma (unbound), read-out: K(p,uu,brain); procedure, shortened: as §5
[18] = Unbound plasma concentration in Hartley guinea pig at 60 mg/kg, po measured at 3 hrs; format: ADME, organism-based, Cavia porcellus; design: dose 60 mg/kg, route oral; conditions: in vivo; procedure, shortened: as §6

| CLhep predicted at 1 µM [1] | Kp uu at 4 h [2] | Drug uptake(free) [3] | Kp uu at 1 h [4] | Drug uptake(free) [5] | Cp(f) [6] | Cp(f) [7] | bioavailability [8] | CLH [9] | SMILES | other results |
| --- | --- | --- | --- | --- | --- | --- | --- | --- | --- | --- |
| 65 mL/min/kg |  |  |  |  |  |  |  |  | C[C@]12CCOC[C@@H]1[C@]1(COC(N)=N1)c1cc(-c3cncc(Cl)c3)c(F)cc1O2 (racemic) |  |
| 55 mL/min/kg | 0.15 | 3.7 nM | 0.036 | 1.9 nM | 25 nM | 53 nM | 15% | 51 mL/min/kg | CN1C(=O)[C@]2(N=C1N)c1cc(-c3cccnc3F)ccc1O[C@H]1CCOC[C@@]12C (racemic) |  |
| 84 mL/min/kg |  |  |  |  |  |  |  |  | C[C@]12CCOC[C@@H]1[C@]1(COC(N)=N1)c1cc(-c3cccnc3F)c(F)cc1O2 (racemic) |  |
| 60 mL/min/kg | 0.048 | 5.8 nM | 0.082 | 18 nM | 120 nM | 220 nM | 76% | 34 mL/min/kg | C[C@]12CCOC[C@@H]1[C@]1(COC(N)=N1)c1cc(-c3cncc(Cl)c3)ccc1O2 (racemic) |  |
| 21 mL/min/kg |  |  |  |  |  |  |  |  | CN1C(=O)[C@]2(N=C1N)c1cc(-c3cccc(OC(F)F)c3)c(F)cc1O[C@H]1CCOC[C@@H]12 (racemic) |  |
| 51 mL/min/kg | < 0.012 | < 0.75 nM | 0.027 | 7.1 nM | 63 nM | 260 nM | 75% | 72 mL/min/kg | C[C@H]1OCC[C@H]2Oc3ccc(-c4cccnc4F)cc3[C@]3(N=C(N)N(C)C3=O)[C@H]12 (racemic) |  |
| 57 mL/min/kg | 0.68 | 2.5 nM | 0.76 | 7.2 nM | 3.7 nM | 9.5 nM | 43% | 48 mL/min/kg | C[C@]12CCOC[C@@H]1[C@]1(COC(N)=N1)c1cc(-c3cc(F)cc(Cl)c3)ccc1O2 | pKa [10]: 6.7 |
| 54 mL/min/kg | < 0.11 | < 0.8 nM | 0.038 | 1 nM | 7.5 nM | 26 nM | 19% | 110 mL/min/kg | CN1C(=O)[C@]2(N=C1N)c1cc(-c3cncc(Cl)c3)ccc1O[C@H]1CCOC[C@@H]12 (racemic) |  |
| 61 mL/min/kg |  |  |  |  |  |  |  |  | C[C@]12CCOC[C@@H]1[C@]1(COC(N)=N1)c1cc(-c3cccnc3F)ccc1O2 (racemic) |  |
| 17 mL/min/kg | 0.025 | 4.3 nM | 0.014 | 3 nM | 170 nM | 210 nM | 103% | 35 mL/min/kg | CN1C(=O)[C@]2(N=C1N)c1cc(-c3cccc(C#N)c3)ccc1O[C@H]1CCOC[C@@H]12 (racemic) |  |
|  |  |  |  |  |  |  |  |  | C[C@@]12COCC[C@H]1Oc1ccc(-c3cccnc3F)cc1[C@@]21COC(N)=N1 (racemic) | pKa [10]: 6.4 |
| 46 mL/min/kg |  | 8.4 nM |  | 11 nM | 75 nM | 320 nM |  | 70 mL/min/kg | CN1C(=O)[C@]2(N=C1N)c1cc(-c3cccnc3F)ccc1O[C@H]1CCOC[C@@H]12 (racemic) | K(p,uu,brain) ([2]; mouse, 4 h): 0.11; K(p,uu,brain) ([4]; mouse, 1 h): 0.034 |
|  |  |  |  |  |  |  |  |  | C[C@H]1OCC[C@H]2Oc3ccc(-c4cccnc4F)cc3[C@@]3(COC(N)=N3)[C@H]12 (racemic) | pKa [10]: 6.4 |
|  |  |  |  |  |  |  |  |  | CN1C(=O)[C@]2(N=C1N)c1cc(-c3cccc(C#N)c3)ccc1O[C@H]1CCOC[C@@H]12 | concentration at 5 h [11]: 40 nM; Kp uu at 5 h [12]: 0.085; Drug uptake(free) [13]: 6.7 nM; Cp(f) [14]: 79 nM; concentration at 3 h [15]: 90 nM; Drug uptake(free) [16]: 12 nM; Kp uu at 3 h [17]: 0.046; Cp(f) [18]: 260 nM |
| 32 mL/min/kg | 0.029 | 0.49 nM | 0.032 | 0.28 nM | 17 nM | 8.7 nM | 67% | 22 mL/min/kg | CN1C(=O)[C@]2(N=C1N)c1cc(-c3cc(F)cc(Cl)c3)ccc1O[C@H]1CCOC[C@@H]12 (racemic) |  |
| 40 mL/min/kg |  |  |  |  |  |  |  |  | CN1C(=O)[C@]2(N=C1N)c1cc(-c3cccnc3F)c(F)cc1O[C@H]1CCOC[C@@H]12 (racemic) |  |
| 45 mL/min/kg | < 0.14 | < 2.3 nM | 0.028 | 4.4 nM | 17 nM | 160 nM | 38% | 140 mL/min/kg | CN1C(=O)[C@]2(N=C1N)c1cc(-c3cncc(F)c3)ccc1O[C@H]1CCOC[C@@H]12 (racemic) |  |
